Assay results from ChEMBL document CHEMBL3286372, “Design, synthesis and structure-activity relationship of novel semi-synthetic flavonoids as antiproliferative agents” (2014).

Experiments:
[1] = Growth inhibition of human OVCAR5 cells after 48 hrs by coulter counting analysis; type: functional; conditions: OVCAR-5, 48 h
In short: (§1)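 Five-dose NCI-60 follow-up, 0.01–100 µM, made from DMSO stock in buffered saline (final DMSO <1%), in duplicate wells. Cells in RPMI 1640 with 10% FBS at 6×10^4 cells/ml, 37 °C, 5% CO2, 48 h. Cells diluted tenfold in saline, Coulter-counted and corrected for dilution. GI50, TGI and LC50 taken from log concentration–percent growth curves.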

[2] = Growth inhibition of human NCI-ADR-RES cells after 48 hrs by coulter counting analysis; type: functional; in short: as §1
SK-OV-3 = test: Growth inhibition of human SKOV3 cells after 48 hrs by coulter counting analysis; type: functional; conditions: SK-OV-3, 48 h; in short: as §1
786-0 = test: Growth inhibition of human 786-0 cells after 48 hrs by coulter counting analysis; type: functional; conditions: 786-0, 48 h
In short: (§2)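 NCI five-dose screen at 0.01-100 µM, diluted from DMSO stocks in buffered saline (final DMSO <1%). Cells at 6×10^4 cells/ml in RPMI 1640 with 10% FBS, in duplicate wells, at 37 °C under 5% CO2 for 48 h. Cells diluted tenfold in saline and Coulter-counted. GI50, TGI and LC50 taken from log concentration-growth inhibition curves.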

A498 = test: Growth inhibition of human A498 cells after 48 hrs by coulter counting analysis; type: functional; conditions: A498, 48 h; in short: as §2
ACHN = test: Growth inhibition of human ACHN cells after 48 hrs by coulter counting analysis; type: functional; in short: as §2
CAKI-1 = test: Growth inhibition of human CAKI-1 cells after 48 hrs by coulter counting analysis; type: functional; conditions: CAKI-1, 48 h; in short: as §2
SN12C = test: Growth inhibition of human SN12C cells after 48 hrs by coulter counting analysis; type: functional; in short: as §1
[3] = Growth inhibition of human UO31 cells after 48 hrs by coulter counting analysis; type: functional; conditions: UO-31, 48 h
In short: (§3)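 NCI five-dose screen, 0.01-100 µM, from DMSO stocks diluted in buffer saline (final DMSO <1%). Cells grown in RPMI 1640 + 10% FBS, seeded at 6×10^4 cells/ml, in duplicate wells. Exposure 48 h at 37 °C, 5% CO2. Cells diluted 10-fold in saline and counted by Coulter counter. GI50 derived from log concentration–percent growth inhibition curves. Controls carried matching PBS/saline/DMSO.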

PC-3 = test: Growth inhibition of human PC3 cells after 48 hrs by coulter counting analysis; type: functional; conditions: PC-3, 48 h; in short: as §1
DU-145 = test: Growth inhibition of human DU145 cells after 48 hrs by coulter counting analysis; type: functional; conditions: DU-145, 48 h; in short: as §2
MCF7 = test: Growth inhibition of human MCF7 cells after 48 hrs by coulter counting analysis; type: functional; conditions: MCF7, 48 h; in short: as §2
[4] = Growth inhibition of human BT549 cells after 48 hrs by coulter counting analysis; type: functional; conditions: BT-549, 48 h; in short: as §2
[5] = molecular target: Cyclin-dependent kinase 2/cyclin E1 (Homo sapiens) (UniProt P24864+P24941); test: Inhibition of CDK2/Cyclin E1 (unknown origin) at 20 uM after 30 mins by scintillation counting analysis relative to control; type: protein-complex assay
In short: (§4)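 Recombinant kinases, cloned, expressed and purified in-house. Radiometric ³³P-ATP assay with kinase at ~10-50 nM final and 1-5 µg peptide or protein substrate. Compound at 20 µM final, in duplicate. Reaction started by adding ATP, run 30 min at ambient temperature, then spotted on P81 phosphocellulose. Plates washed in 1% phosphoric acid and counted by scintillation. No-substrate blank subtracted. Result is mean % activity change versus DMSO control.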

[6] = molecular target: Glycogen synthase kinase-3 beta (Homo sapiens) (UniProt P49841); test: Inhibition of GSK-3beta (unknown origin) at 20 uM after 30 mins by scintillation counting analysis relative to control; in short: as §4
Chain of Glycogen synthase kinase-3 beta (Homo sapiens) (P49841 whole entry, looked up): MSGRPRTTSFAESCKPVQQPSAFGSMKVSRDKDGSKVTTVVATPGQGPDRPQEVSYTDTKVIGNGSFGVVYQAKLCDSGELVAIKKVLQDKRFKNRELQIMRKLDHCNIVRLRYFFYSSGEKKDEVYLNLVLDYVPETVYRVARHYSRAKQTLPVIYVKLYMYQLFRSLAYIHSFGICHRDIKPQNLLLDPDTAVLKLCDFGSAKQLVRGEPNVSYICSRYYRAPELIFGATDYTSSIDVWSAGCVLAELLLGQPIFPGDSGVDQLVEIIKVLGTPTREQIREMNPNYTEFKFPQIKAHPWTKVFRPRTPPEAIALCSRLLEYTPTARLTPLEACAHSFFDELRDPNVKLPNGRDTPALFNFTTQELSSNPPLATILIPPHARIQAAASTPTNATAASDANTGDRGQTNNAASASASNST

CCRF-CEM = test: Growth inhibition of human CCRF-CEM cells after 48 hrs by coulter counting analysis; type: functional; in short: as §2
[7] = Growth inhibition of human MOLT4 cells after 48 hrs by coulter counting analysis; type: functional; conditions: MOLT-4, 48 h; in short: as §1
RPMI-8226 = test: Growth inhibition of human RPMI8226 cells after 48 hrs by coulter counting analysis; type: functional; conditions: RPMI-8226, 48 h; in short: as §1
[8] = Growth inhibition of human EKVX cells after 48 hrs by coulter counting analysis; type: functional; in short: as §2
[9] = Growth inhibition of human HOP92 cells after 48 hrs by coulter counting analysis; type: functional; conditions: HOP-92, 48 h; in short: as §2
NCI-H23 = test: Growth inhibition of human NCI-H23 cells after 48 hrs by coulter counting analysis; type: functional; conditions: NCI-H23, 48 h; in short: as §1
NCI-H322M = test: Growth inhibition of human NCI-H322M cells after 48 hrs by coulter counting analysis; type: functional; in short: as §1
NCI-H522 = test: Growth inhibition of human NCI-H522 cells after 48 hrs by coulter counting analysis; type: functional; conditions: NCI-H522, 48 h; in short: as §1
COLO 205 = test: Growth inhibition of human COLO205 cells after 48 hrs by coulter counting analysis; type: functional; conditions: COLO 205, 48 h; in short: as §2
HCT-116 = test: Growth inhibition of human HCT116 cells after 48 hrs by coulter counting analysis; type: functional; conditions: HCT-116, 48 h; in short: as §2
[10] = Growth inhibition of human HCT15 cells after 48 hrs by coulter counting analysis; type: functional; conditions: HCT-15, 48 h; in short: as §2
HT-29 = test: Growth inhibition of human HT-29 cells after 48 hrs by coulter counting analysis; type: functional; conditions: HT-29, 48 h; in short: as §2
KM12 = test: Growth inhibition of human KM12 cells after 48 hrs by coulter counting analysis; type: functional; conditions: KM12, 48 h; in short: as §2
SW-620 = test: Growth inhibition of human SW620 cells after 48 hrs by coulter counting analysis; type: functional; conditions: SW-620, 48 h; in short: as §1
SF-268 = test: Growth inhibition of human SF268 cells after 48 hrs by coulter counting analysis; type: functional; conditions: SF-268, 48 h; in short: as §1
[11] = Growth inhibition of human SF295 cells after 48 hrs by coulter counting analysis; type: functional; conditions: SF-295, 48 h; in short: as §1
[12] = Growth inhibition of human SF539 cells after 48 hrs by coulter counting analysis; type: functional; conditions: SF-539, 48 h; in short: as §1
U-251 = test: Growth inhibition of human U251 cells after 48 hrs by coulter counting analysis; type: functional; conditions: U-251, 48 h; in short: as §3
[13] = Growth inhibition of human LOXIMVI cells after 48 hrs by coulter counting analysis; type: functional; conditions: LOX IMVI; in short: as §2
Malme-3M = test: Growth inhibition of human MALME-3M cells after 48 hrs by coulter counting analysis; type: functional; in short: as §2
M14 = test: Growth inhibition of human M14 cells after 48 hrs by coulter counting analysis; type: functional; conditions: M14, 48 h; in short: as §2
SK-MEL-2 = test: Growth inhibition of human SK-MEL-2 cells after 48 hrs by coulter counting analysis; type: functional; conditions: SK-MEL-2, 48 h; in short: as §1
[14] = Growth inhibition of human UACC257 cells after 48 hrs by coulter counting analysis; type: functional; conditions: UACC-257, 48 h; in short: as §3
[15] = Growth inhibition of human UACC62 cells after 48 hrs by coulter counting analysis; type: functional; conditions: UACC-62, 48 h; in short: as §3
[16] = Growth inhibition of human OVCAR3 cells after 48 hrs by coulter counting analysis; type: functional; conditions: OVCAR-3, 48 h; in short: as §1

SMILES | GI50 [1] [µM] | GI50 [2] [µM] | GI50 (SK-OV-3) [µM] | GI50 (786-0) [µM] | GI50 (A498) [µM] | GI50 (ACHN) [µM] | GI50 (CAKI-1) [µM] | GI50 (SN12C) [µM] | GI50 [3] [µM] | GI50 (PC-3) [µM] | GI50 (DU-145) [µM] | GI50 (MCF7) [µM] | GI50 [4] [µM] | inhibition [5] [%] | inhibition [6] [%] | GI50 (RPMI-8226) [µM] | GI50 [8] [µM] | GI50 [9] [µM] | GI50 (NCI-H23) [µM] | GI50 (NCI-H322M) [µM] | other results
C=CCc1c(O)c(C(=O)/C=C/c2ccccc2)c(OC)c2ccoc12 | 3.22 | 1.88 | 8.08 | 4.12 | 1.74 | 3.79 | 2.8 | 3.79 | 2.89 | 3.68 | 4.92 | 2.73 | 2.63 | 0 | 38 | 1.88 | 6.13 | 1.33 | 2.52 | 3.19 | GI50 (CCRF-CEM): 2.75 µM; GI50 [7]: 2.17 µM; GI50 (NCI-H522): 2.15 µM; GI50 (COLO 205): 5.96 µM; GI50 (HCT-116): 3.03 µM; GI50 [10]: 2.91 µM; GI50 (HT-29): 3.01 µM; GI50 (KM12): 4.06 µM; GI50 (SW-620): 3.32 µM; GI50 (SF-268): 2.8 µM; GI50 [11]: 2.44 µM; GI50 [12]: 1.71 µM; GI50 (U-251): 2.36 µM; GI50 [13]: 1.56 µM; GI50 (Malme-3M): 5.8 µM; GI50 (M14): 5.36 µM; GI50 (SK-MEL-2): 3.04 µM; GI50 [14]: 2.56 µM; GI50 [15]: 2.74 µM; GI50 [16]: 2.46 µM
COc1c(C(=O)/C=C/c2ccccc2)c(O)cc2occc12 | 5.67 | 2.42 | 14.1 | 16.2 | 7.97 | 4.51 | 8.07 | 4.48 | 3.14 | 7.01 | 3.81 | 3.52 | 7.72 | 1 | 28 | 3.15 | 12.5 | 1.64 | 6.12 | 13.6 | GI50 [7]: 3.36 µM; GI50 (NCI-H522): 4.29 µM; GI50 (COLO 205): 15.7 µM; GI50 (HCT-116): 3.72 µM; GI50 [10]: 5.25 µM; GI50 (HT-29): 6.34 µM; GI50 (KM12): 3.71 µM; GI50 (SW-620): 3.52 µM; GI50 (SF-268): 4.05 µM; GI50 [11]: 7.83 µM; GI50 [12]: 3.22 µM; GI50 (U-251): 4.39 µM; GI50 [13]: 1.69 µM; GI50 (M14): 8.89 µM; GI50 (SK-MEL-2): 12.4 µM; GI50 [14]: 7.01 µM; GI50 [15]: 4.15 µM; GI50 [16]: 3.76 µM
COc1ccccc1/C=C/C(=O)c1c(O)cc2occc2c1OC | > 100 | 29.6 | 21.3 | 35.3 | 46 | 30 | > 100 | > 100 | > 100 | > 100 | 23.5 | 9.56 | 28.2 | 6 | 17 | 23.5 | 33.7 | 2.98 | 22.4 | > 100 | GI50 (CCRF-CEM): 9.72 µM; GI50 (NCI-H522): > 100 µM; GI50 (COLO 205): > 100 µM; GI50 (HCT-116): 40.4 µM; GI50 [10]: > 100 µM; GI50 (HT-29): > 100 µM; GI50 (KM12): > 100 µM; GI50 (SW-620): > 100 µM; GI50 (SF-268): 22.2 µM; GI50 [11]: 16.6 µM; GI50 [12]: 24.3 µM; GI50 (U-251): 18.9 µM; GI50 [13]: 30.1 µM; GI50 (Malme-3M): 18.9 µM; GI50 (M14): > 100 µM; GI50 (SK-MEL-2): > 100 µM; GI50 [14]: > 100 µM; GI50 [15]: 23.7 µM; GI50 [16]: 47.4 µM
C=CCc1c(O)c(C(=O)/C=C/c2ccc(Cl)cc2)c(OC)c2ccoc12 | 2.8 | 2.23 | 5.96 | 4.83 | 2.77 | 2.31 | 2.61 | 4.96 | 2.88 | 3.81 | 3.85 | 2.51 | 3 | 3 | 80 | 3.04 | 7.23 | 1.69 | 2.78 | 4.88 | GI50 (CCRF-CEM): 3.33 µM; GI50 [7]: 2.61 µM; GI50 (NCI-H522): 1.88 µM; GI50 (COLO 205): 4.44 µM; GI50 (HCT-116): 2.74 µM; GI50 [10]: 3.4 µM; GI50 (HT-29): 1.89 µM; GI50 (KM12): 3.72 µM; GI50 (SW-620): 2.56 µM; GI50 (SF-268): 3.25 µM; GI50 [11]: 2.77 µM; GI50 [12]: 1.79 µM; GI50 (U-251): 2.3 µM; GI50 [13]: 1.63 µM; GI50 (Malme-3M): 2.74 µM; GI50 (M14): 5.08 µM; GI50 (SK-MEL-2): 3.97 µM; GI50 [14]: 2.39 µM; GI50 [15]: 2.88 µM; GI50 [16]: 1.97 µM
